Assay results: ChEMBL document CHEMBL5705894, “SB1518, a novel macrocyclic pyrimidine-based JAK2 inhibitor for the treatment of myeloid and lymphoid malignancies” (Leukemia, 2011)
Calls of active or inactive are those of the source. The calls are words filed in the database; no cut-off is given here.

Assays:
[1] = system: Tyrosine-protein kinase JAK2 (Homo sapiens), O60674 [V617F]; conditions: SET2, dose 8-1000 nM, time 3.0 hrs
Mus musculus [2] = assay: In vivo inhibition of JAK2 V617F mutant in SCID Beige mouse xenografted with human SET2 cells assessed as increased JAK2 phosphorylation at Y1007/8 by immunoblotting analysis; type: functional, organism-based; conditions: dose 75-150 mg/kg, route po
Summary of the method: (§1)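 Subcutaneous SET-2 tumors in SCID beige mice. Single oral doses of 75 or 150 mg/kg were given at about 300 mm3 tumor size; in the chronic arm, dosing ran for 18 days. Tumors were collected 3 h post-dose, lysed, and immunoblotted for pJAK2 (Y1007/8) and pSTAT5.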

[3] = molecular target: Tyrosine-protein kinase JAK2 (Homo sapiens) (UniProt O60674); conditions: HEK-293T, dose 8-1000 nM, time 3.0 hrs
Sequence of Tyrosine-protein kinase JAK2 (Homo sapiens) (O60674 whole entry): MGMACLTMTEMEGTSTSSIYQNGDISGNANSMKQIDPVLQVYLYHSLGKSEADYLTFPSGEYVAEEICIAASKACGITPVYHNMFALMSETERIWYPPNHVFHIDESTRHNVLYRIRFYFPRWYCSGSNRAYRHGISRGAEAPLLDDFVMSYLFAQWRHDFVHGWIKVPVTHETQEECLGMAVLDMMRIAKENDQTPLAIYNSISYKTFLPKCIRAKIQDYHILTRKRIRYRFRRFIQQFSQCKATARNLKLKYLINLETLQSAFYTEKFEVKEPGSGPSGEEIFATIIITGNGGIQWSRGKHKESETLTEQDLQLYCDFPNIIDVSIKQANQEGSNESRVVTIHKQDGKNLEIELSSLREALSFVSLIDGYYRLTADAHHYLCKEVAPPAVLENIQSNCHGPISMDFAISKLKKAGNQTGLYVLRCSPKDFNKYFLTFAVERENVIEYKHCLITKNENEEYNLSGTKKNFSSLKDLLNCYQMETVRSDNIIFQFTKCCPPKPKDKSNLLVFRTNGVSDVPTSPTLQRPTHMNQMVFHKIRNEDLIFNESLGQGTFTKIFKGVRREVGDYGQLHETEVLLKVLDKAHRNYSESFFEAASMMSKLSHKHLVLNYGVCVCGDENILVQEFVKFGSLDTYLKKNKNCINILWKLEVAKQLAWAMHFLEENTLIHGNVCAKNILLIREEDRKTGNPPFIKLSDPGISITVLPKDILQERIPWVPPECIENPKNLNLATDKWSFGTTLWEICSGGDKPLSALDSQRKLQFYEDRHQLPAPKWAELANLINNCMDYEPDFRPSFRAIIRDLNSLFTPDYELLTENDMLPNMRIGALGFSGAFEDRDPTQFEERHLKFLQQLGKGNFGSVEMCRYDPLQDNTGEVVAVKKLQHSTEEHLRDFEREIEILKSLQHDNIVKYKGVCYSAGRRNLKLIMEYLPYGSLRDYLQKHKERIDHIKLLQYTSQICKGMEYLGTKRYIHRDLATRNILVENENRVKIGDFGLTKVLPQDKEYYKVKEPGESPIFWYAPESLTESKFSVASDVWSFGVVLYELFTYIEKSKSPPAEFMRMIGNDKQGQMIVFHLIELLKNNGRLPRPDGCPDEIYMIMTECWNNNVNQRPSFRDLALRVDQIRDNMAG

[4] = molecular target: Tyrosine-protein kinase JAK2 (Homo sapiens) (UniProt O60674); conditions: HEK-293T, dose 8-1000 nM, time 3.0 hrs; remark: listed apart in the source
MCF7 = assay: Antiproliferative activity against human MCF7 cells assessed as inhibition of cell viability incubated for 48 hrs by CellTiterGlo assay; type: functional, cell-based; conditions: MCF7, 48 h
Summary of the method: (§2)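 Cells seeded at 30–50% confluency in 96-well plates, then treated the next day in triplicate at up to 10 μM for 48 h. Viability read by CellTiter-Glo luminescence. IC50 taken from fitted dose–response curves.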

[5] = In vivo inhibition of JAK2 V617F mutant in athymic BALB/c nude mouse xenografted with mouse BaF3 cells administered for 24 hrs; type: functional
SET-2 [6] = assay: Anti-tumor activity against human SET2 cells xenografted in SCID Beige mouse assessed as tumor growth inhibition at 75 mg/kg, po administered for 18 days and measured twice a week relative to control; type: functional; conditions: SET-2, 432 h, time 18 day, read-out: TGI
Summary of the method: (§3)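 SCID beige mice received 5 × 10^6 SET-2 cells subcutaneously in the right flank, in serum-free medium mixed 1:1 with Matrigel. Dosing began when tumors averaged about 280 mm3 (day 31). Oral gavage at 10 ml/kg for 18 consecutive days, 12 mice per group. Caliper volume = (w² × l)/2. Animals were killed 3 h after the final dose.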

[7] = system: Tyrosine-protein kinase JAK2 (Mus musculus), Q62120 [V617F]; assay: Inhibition of JAK2 V617F mutant expressed in mouse BaF3 cells assessed as decreased total tyrosine phosphorylation at 1000 nM incubated for 3 hrs by Western blotting analysis; type: cell-based
Sequence of Tyrosine-protein kinase JAK2 (Mus musculus), Q62120 [V617F] (Q62120 as listed by the source): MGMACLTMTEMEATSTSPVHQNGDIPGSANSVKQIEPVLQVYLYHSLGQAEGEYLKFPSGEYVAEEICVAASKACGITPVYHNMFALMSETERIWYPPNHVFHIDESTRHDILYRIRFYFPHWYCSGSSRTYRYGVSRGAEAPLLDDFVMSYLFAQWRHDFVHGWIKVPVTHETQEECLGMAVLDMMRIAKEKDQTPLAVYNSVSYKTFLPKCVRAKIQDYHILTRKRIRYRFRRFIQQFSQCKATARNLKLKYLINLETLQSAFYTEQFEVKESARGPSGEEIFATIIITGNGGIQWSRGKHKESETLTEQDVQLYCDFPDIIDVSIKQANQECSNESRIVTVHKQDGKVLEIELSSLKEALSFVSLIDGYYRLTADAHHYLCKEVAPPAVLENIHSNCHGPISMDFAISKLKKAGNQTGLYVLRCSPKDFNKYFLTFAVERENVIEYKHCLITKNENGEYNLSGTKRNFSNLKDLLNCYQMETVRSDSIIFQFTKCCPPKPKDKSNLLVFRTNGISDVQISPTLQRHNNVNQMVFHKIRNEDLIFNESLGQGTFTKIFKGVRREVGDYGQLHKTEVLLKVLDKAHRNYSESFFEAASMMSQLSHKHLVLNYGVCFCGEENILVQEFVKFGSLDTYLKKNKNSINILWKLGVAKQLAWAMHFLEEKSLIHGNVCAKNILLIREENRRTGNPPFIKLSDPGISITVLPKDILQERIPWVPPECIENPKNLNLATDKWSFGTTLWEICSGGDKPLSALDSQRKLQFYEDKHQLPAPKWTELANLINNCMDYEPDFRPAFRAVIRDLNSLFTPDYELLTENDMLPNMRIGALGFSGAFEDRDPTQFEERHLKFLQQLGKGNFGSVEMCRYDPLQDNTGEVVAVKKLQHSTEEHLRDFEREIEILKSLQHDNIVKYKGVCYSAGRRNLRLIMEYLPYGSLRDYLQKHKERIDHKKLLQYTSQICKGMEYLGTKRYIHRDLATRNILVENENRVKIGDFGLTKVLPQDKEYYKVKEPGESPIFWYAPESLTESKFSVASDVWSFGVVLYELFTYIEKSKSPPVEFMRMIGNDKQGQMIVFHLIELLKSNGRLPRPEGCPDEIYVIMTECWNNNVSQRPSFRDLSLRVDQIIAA

SNU-475 = assay: Antiproliferative activity against human SNU-475 cells assessed as inhibition of cell viability incubated for 48 hrs by CellTiterGlo assay; type: functional, cell-based; conditions: SNU-475, 48 h
Summary of the method: as §2

MKN-7 = assay: Antiproliferative activity against human MKN-7 cells assessed as inhibition of cell viability incubated for 48 hrs by CellTiterGlo assay; type: functional, cell-based; conditions: MKN-7, 48 h
Summary of the method: as §2

[8] = molecular target: Tyrosine-protein kinase JAK2 (Homo sapiens) (UniProt O60674); conditions: Jurkat, dose 8-1000 nM, time 3.0 hrs
SET-2 [9] = assay: Induction of cell cycle arrest in human SET2 cells expressing JAK2 V617F mutant assessed as accumulation of cells at G0/1 phase incubated for 24 hrs by PI staining based flow cytometry; type: functional
Summary of the method: (§4)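 Cells were fixed in 70% ice-cold ethanol and stained with propidium iodide, then analysed by flow cytometry for cell-cycle distribution.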

[10] = Antiproliferative activity against mouse 32D cells harboring JAK2 assessed as inhibition of cell viability incubated for 48 hrs by CellTiterGlo assay; type: functional, cell-based
Summary of the method: as §2

A549 = assay: Antiproliferative activity against human A549 cells assessed as inhibition of cell viability incubated for 48 hrs by CellTiterGlo assay; type: functional, cell-based; conditions: A549, 48 h
Summary of the method: as §2

[11] = system: Tyrosine-protein kinase JAK2 (Homo sapiens), O60674 [V617F]; conditions: HEL 92.1.7, dose 8-1000 nM, time 3.0 hrs
SET-2 [12] = assay: Anti-tumor activity against human SET2 cells xenografted in SCID Beige mouse assessed as tumor growth inhibition at 150 mg/kg, po administered for 18 days and measured twice a week relative to control; type: functional; conditions: SET-2, 432 h, time 18 day, read-out: TGI
Summary of the method: as §3

[13] = molecular target: Tyrosine-protein kinase JAK2 (Homo sapiens) (UniProt O60674); conditions: Jurkat, dose 40-1000 nM, time 3.0 hrs
Mus musculus [14] = assay: In vivo inhibition of JAK2 V617F mutant in SCID Beige mouse xenografted with human SET2 cells assessed as decreased STAT5 phosphorylation at Y694 by immunoblotting analysis; type: functional, organism-based; conditions: dose 75-150 mg/kg, route po
Summary of the method: as §1

HCT-116 = assay: Antiproliferative activity against human HCT-116 cells assessed as inhibition of cell viability incubated for 48 hrs by CellTiterGlo assay; type: functional, cell-based; conditions: HCT-116, 48 h
Summary of the method: as §2

NCI-H322M = assay: Antiproliferative activity against human NCI-H322M cells assessed as inhibition of cell viability incubated for 48 hrs by CellTiterGlo assay; type: functional, cell-based
Summary of the method: as §2

[15] = system: Tyrosine-protein kinase JAK2 (Homo sapiens), O60674 [V617F]; conditions: SET2, dose 1000.0 nM, time 3.0 hrs
[16] = Induction of apoptosis in human EPC cells derived from polycythemia vera patients assessed as activation of caspase-3/7 level incubated for 16 hrs; type: toxicity, cell-based; conditions: Homo sapiens, EPC
[17] = system: Tyrosine-protein kinase JAK2 (Homo sapiens), O60674 [V617F]; conditions: HEL 92.1.7, dose 8-1000 nM, time 3.0 hrs; remark: listed apart in the source
MV4-11 = assay: Antiproliferative activity against human MV4-11 cells harboring FLT3-ITD mutant assessed as inhibition of cell viability incubated for 48 hrs by CellTiterGlo assay; type: functional, cell-based; conditions: MV4-11, 48 h
Summary of the method: as §2

SET-2 [18] = assay: Induction of cell cycle arrest in human SET2 cells expressing JAK2 V617F mutant assessed as decrease in accumulation of cells at S-phase incubated for 24 hrs by PI staining based flow cytometry; type: functional
Summary of the method: as §4

Sequence of Tyrosine-protein kinase JAK2 (Homo sapiens), O60674 [V617F] (O60674 whole entry V617F): as the sequence (O60674 whole entry) above, with V617F counted along it

inhibition [1]: Dose-Dependent Effect
inhibition [3]: Dose-Dependent Effect
inhibition [4]: Dose-Dependent Effect
IC50 (MCF7): 0.853 µM
inhibition [7]: Active
IC50 (SNU-475): 2.44 µM
IC50 (MKN-7): 2.04 µM
inhibition [8]: Active
IC50 (A549): 2.55 µM
inhibition [11]: Active
inhibition [13]: Active
IC50 (HCT-116): 1.69 µM
IC50 (NCI-H322M): 2.18 µM
inhibition [15]: Active
inhibition [17]: Dose-Dependent Effect
IC50 (MV4-11): 0.047 µM
SMILES: C1=N/C2=N/c3ccc(OCCN4CCCC4)c(c3)COC/C=C/COCc3cccc(c3)C(=C1)N2 [PACRITINIB]
Activity (Mus musculus [2]): Dose-Dependent Effect
FIC50 [5]: 0.019 µM
inhibition in vivo at 75 mg/kg (SET-2 [6]): 40%
Activity (SET-2 [9]): Dose-Dependent Effect
IC50 [10]: 0.402 µM
inhibition in vivo at 150 mg/kg (SET-2 [12]): 61%
Activity (Mus musculus [14]): Dose-Dependent Effect
EC50 [16]: 0.224 µM
Activity (SET-2 [18]): Dose-Dependent Effect
